# Assay results: ChEMBL document CHEMBL1926577, “Novel 1,3,4-heterodiazole analogues: synthesis and in-vitro antitumor activity” (2012)
# Legend:
# Type in all cases: functional
# OVCAR-8 = experiment: Growth inhibition of human OVCAR8 cells at 10 uM after 48 hrs by coulter counter method; conditions: OVCAR-8, 48 h, read-out: GI
# How it was run: (§1)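 NCI 60-cell-line panel, single dose. Compound dissolved first in DMSO, then diluted in phosphate-buffered saline so that every final dilution held under 1% DMSO. Duplicate wells received cells at 6 × 10⁴ cells/ml. Controls held PBS/DMSO at the same dilution. Plates were incubated 48 h at 37 °C under 5% CO₂. Cells were then diluted 10-fold in saline and counted on a Coulter counter, with counts corrected for the dilution. Results are given as percent growth inhibition.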
# U-251 = experiment: Growth inhibition of human U251 cells at 10 uM after 48 hrs by coulter counter method; conditions: U-251, 48 h, read-out: GI; how it was run: as §1
# HCT-15 = experiment: Growth inhibition of human HCT15 cells at 10 uM after 48 hrs by coulter counter method; conditions: HCT-15, 48 h, read-out: GI; how it was run: as §1
# SF-295 = experiment: Growth inhibition of human SF295 cells at 10 uM after 48 hrs by coulter counter method; conditions: SF-295, 48 h, read-out: GI; how it was run: as §1
# SR = experiment: Growth inhibition of human SR cells at 10 uM after 48 hrs by coulter counter method; conditions: read-out: GI; how it was run: as §1
# Malme-3M = experiment: Growth inhibition of human MALME-3M cells at 10 uM after 48 hrs by coulter counter method; conditions: read-out: GI; how it was run: as §1
# 786-0 = experiment: Growth inhibition of human 786-0 cells at 10 uM after 48 hrs by coulter counter method; conditions: 786-0, 48 h, read-out: GI; how it was run: as §1
# ACHN = experiment: Growth inhibition of human ACHN cells at 10 uM after 48 hrs by coulter counter method; conditions: read-out: GI; how it was run: as §1
# SN12C = experiment: Growth inhibition of human SN12C cells at 10 uM after 48 hrs by coulter counter method; conditions: read-out: GI; how it was run: as §1
# UACC-62 = experiment: Growth inhibition of human UACC62 cells at 10 uM after 48 hrs by coulter counter method; conditions: UACC-62, 48 h, read-out: GI; how it was run: as §1
# A549 = experiment: Growth inhibition of human A549 cells at 10 uM after 48 hrs by coulter counter method; conditions: A549, 48 h, read-out: GI; how it was run: as §1
# SK-MEL-28 = experiment: Growth inhibition of human SK-MEL-28 cells at 10 uM after 48 hrs by coulter counter method; conditions: SK-MEL-28, 48 h, read-out: GI; how it was run: as §1
# NCI/ADR-RES = experiment: Growth inhibition of human NCI/ADR-RES cells at 10 uM after 48 hrs by coulter counter method; conditions: read-out: GI; how it was run: as §1
# SNB-75 = experiment: Growth inhibition of human SNB75 cells at 10 uM after 48 hrs by coulter counter method; conditions: SNB-75, 48 h, read-out: GI; how it was run: as §1
# BT-549 = experiment: Growth inhibition of human BT549 cells at 10 uM after 48 hrs by coulter counter method; conditions: BT-549, 48 h, read-out: GI; how it was run: as §1
# HL-60(TB) = experiment: Growth inhibition of human HL-60(TB) cells at 10 uM after 48 hrs by coulter counter method; conditions: HL-60, 48 h, read-out: GI
# How it was run: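 Single-dose screen on the NCI 60-line panel (leukemia subpanel). Compound is dissolved in DMSO and diluted in PBS, with final DMSO below 1%. Duplicate wells hold 6 × 10⁴ cells/ml at 37 °C, 5% CO₂, for 48 h. Cells are counted by Coulter counter after 10-fold saline dilution. Read-out is percent growth versus PBS/DMSO controls, expressed as % growth inhibition.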
# EKVX = experiment: Growth inhibition of human EKVX cells at 10 uM after 48 hrs by coulter counter method; conditions: read-out: GI; how it was run: as §1
# T47D = experiment: Growth inhibition of human T47D cells at 10 uM after 48 hrs by coulter counter method; conditions: read-out: GI; how it was run: as §1
# CAKI-1 = experiment: Growth inhibition of human Caki1 cells at 10 uM after 48 hrs by coulter counter method; conditions: CAKI-1, 48 h, read-out: GI; how it was run: as §1
# NCI-H522 = experiment: Growth inhibition of human NCI-H522 cells at 10 uM after 48 hrs by coulter counter method; conditions: NCI-H522, 48 h, read-out: GI; how it was run: as §1
# TK-10 = experiment: Growth inhibition of human TK10 cells at 10 uM after 48 hrs by coulter counter method; conditions: TK-10, 48 h, read-out: GI; how it was run: as §1
# SF-268 = experiment: Growth inhibition of human SF268 cells at 10 uM after 48 hrs by coulter counter method; conditions: SF-268, 48 h, read-out: GI; how it was run: as §1
# MOLT-4 = experiment: Growth inhibition of human MOLT4 cells at 10 uM after 48 hrs by coulter counter method; conditions: MOLT-4, 48 h, read-out: GI; how it was run: as §1
# SK-MEL-2 = experiment: Growth inhibition of human SK-MEL-2 cells at 10 uM after 48 hrs by coulter counter method; conditions: SK-MEL-2, 48 h, read-out: GI; how it was run: as §1
# IGROV-1 = experiment: Growth inhibition of human IGROV1 cells at 10 uM after 48 hrs by coulter counter method; conditions: IGROV-1, 48 h, read-out: GI; how it was run: as §1
# MCF7 = experiment: Growth inhibition of human MCF7 cells at 10 uM after 48 hrs by coulter counter method; conditions: MCF7, 48 h, read-out: GI; how it was run: as §1
# NCI-H23 = experiment: Growth inhibition of human NCI-H23 cells at 10 uM after 48 hrs by coulter counter method; conditions: NCI-H23, 48 h, read-out: GI; how it was run: as §1
# K562 = experiment: Growth inhibition of human K562 cells at 10 uM after 48 hrs by coulter counter method; conditions: K562, 48 h, read-out: GI; how it was run: as §1
# LOX IMVI = experiment: Growth inhibition of human LOXIMVI cells at 10 uM after 48 hrs by coulter counter method; conditions: read-out: GI; how it was run: as §1
# NCI-H226 = experiment: Growth inhibition of human NCI-H226 cells at 10 uM after 48 hrs by coulter counter method; conditions: NCI-H226, 48 h, read-out: GI; how it was run: as §1
# SK-MEL-5 = experiment: Growth inhibition of human SK-MEL-5 cells at 10 uM after 48 hrs by coulter counter method; conditions: SK-MEL-5, 48 h, read-out: GI; how it was run: as §1
# CCRF-CEM = experiment: Growth inhibition of human CCRF-CEM cells at 10 uM after 48 hrs by coulter counter method; conditions: read-out: GI; how it was run: as §1
# A498 = experiment: Growth inhibition of human A498 cells at 10 uM after 48 hrs by coulter counter method; conditions: A498, 48 h, read-out: GI; how it was run: as §1
# HT-29 = experiment: Growth inhibition of human HT-29 cells at 10 uM after 48 hrs by coulter counter method; conditions: HT-29, 48 h, read-out: GI; how it was run: as §1
# NCI-H322M = experiment: Growth inhibition of human NCI-H322M cells at 10 uM after 48 hrs by coulter counter method; conditions: read-out: GI; how it was run: as §1
# M14 = experiment: Growth inhibition of human M14 cells at 10 uM after 48 hrs by coulter counter method; conditions: M14, 48 h, read-out: GI; how it was run: as §1
# KM12 = experiment: Growth inhibition of human KM12 cells at 10 uM after 48 hrs by coulter counter method; conditions: KM12, 48 h, read-out: GI; how it was run: as §1
# MDA-MB-468 = experiment: Growth inhibition of human MDA-MB-468 cells at 10 uM after 48 hrs by coulter counter method; conditions: MDA-MB-468, 48 h, read-out: GI; how it was run: as §1
# MDA-MB-435 = experiment: Growth inhibition of human MDA-MB-435 cells at 10 uM after 48 hrs by coulter counter method; conditions: MDA-MB-435, 48 h, read-out: GI; how it was run: as §1
# HCT-116 = experiment: Growth inhibition of human HCT116 cells at 10 uM after 48 hrs by coulter counter method; conditions: HCT-116, 48 h, read-out: GI; how it was run: as §1
# SNB-19 = experiment: Growth inhibition of human SNB19 cells at 10 uM after 48 hrs by coulter counter method; conditions: SNB-19, 48 h, read-out: GI; how it was run: as §1
# PC-3 = experiment: Growth inhibition of human PC3 cells at 10 uM after 48 hrs by coulter counter method; conditions: PC-3, 48 h, read-out: GI; how it was run: as §1
# UACC-257 = experiment: Growth inhibition of human UACC257 cells at 10 uM after 48 hrs by coulter counter method; conditions: UACC-257, 48 h, read-out: GI; how it was run: as §1
# RPMI-8226 = experiment: Growth inhibition of human RPMI8226 cells at 10 uM after 48 hrs by coulter counter method; conditions: RPMI-8226, 48 h, read-out: GI; how it was run: as §1
# UO-31 = experiment: Growth inhibition of human UO31 cells at 10 uM after 48 hrs by coulter counter method; conditions: UO-31, 48 h, read-out: GI; how it was run: as §1
smiles,measurement,setting,value
O=C1N=C2SC(c3ccc(Cl)cc3)=NN2C1=O,inhibition of growth at 10 µM,OVCAR-8,< 10%
same,inhibition of growth at 10 µM,U-251,< 10%
same,inhibition of growth at 10 µM,HCT-15,< 10%
same,inhibition of growth at 10 µM,SF-295,< 10%
same,inhibition of growth at 10 µM,SR,11.1%
same,inhibition of growth at 10 µM,Malme-3M,< 10%
same,inhibition of growth at 10 µM,786-0,< 10%
same,inhibition of growth at 10 µM,ACHN,< 10%
same,inhibition of growth at 10 µM,SN12C,< 10%
same,inhibition of growth at 10 µM,UACC-62,< 10%
same,inhibition of growth at 10 µM,A549,< 10%
same,inhibition of growth at 10 µM,SK-MEL-28,< 10%
same,inhibition of growth at 10 µM,NCI/ADR-RES,< 10%
same,inhibition of growth at 10 µM,SNB-75,< 10%
same,inhibition of growth at 10 µM,BT-549,12.2%
same,inhibition of growth at 10 µM,HL-60(TB),15.2%
same,inhibition of growth at 10 µM,EKVX,< 10%
same,inhibition of growth at 10 µM,T47D,< 10%
same,inhibition of growth at 10 µM,CAKI-1,< 10%
same,inhibition of growth at 10 µM,NCI-H522,19.7%
same,inhibition of growth at 10 µM,TK-10,< 10%
same,inhibition of growth at 10 µM,SF-268,< 10%
same,inhibition of growth at 10 µM,MOLT-4,10.6%
same,inhibition of growth at 10 µM,SK-MEL-2,< 10%
same,inhibition of growth at 10 µM,IGROV-1,< 10%
same,inhibition of growth at 10 µM,MCF7,12.1%
same,inhibition of growth at 10 µM,NCI-H23,< 10%
same,inhibition of growth at 10 µM,K562,12.7%
same,inhibition of growth at 10 µM,LOX IMVI,< 10%
same,inhibition of growth at 10 µM,NCI-H226,< 10%
same,inhibition of growth at 10 µM,SK-MEL-5,< 10%
same,inhibition of growth at 10 µM,CCRF-CEM,< 10%
same,inhibition of growth at 10 µM,A498,< 10%
same,inhibition of growth at 10 µM,HT-29,< 10%
same,inhibition of growth at 10 µM,NCI-H322M,< 10%
same,inhibition of growth at 10 µM,M14,< 10%
same,inhibition of growth at 10 µM,KM12,< 10%
same,inhibition of growth at 10 µM,MDA-MB-468,< 10%
same,inhibition of growth at 10 µM,MDA-MB-435,< 10%
same,inhibition of growth at 10 µM,HCT-116,< 10%
same,inhibition of growth at 10 µM,SNB-19,< 10%
same,inhibition of growth at 10 µM,PC-3,< 10%
same,inhibition of growth at 10 µM,UACC-257,< 10%
same,inhibition of growth at 10 µM,RPMI-8226,< 10%
same,inhibition of growth at 10 µM,UO-31,< 10%
